A short description of data set [1]: folding enthalpy; higher = less favourable; fluorescence melt of hairpins on a sequencing array, two-state fit. To be noted: sodium 0.088 M. Put shortly:
(§1)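 In 50 mM Na-HEPES pH 8.0 containing 25 mM NaCl, hairpins from the library on a sequenced MiSeq flow cell were imaged for Cy3 fluorescence at 2.5 °C steps up to 60 °C, with Cy3 and quencher oligos annealed. After normalisation to pre-quench Cy3 and to control constructs, two-state fits with bootstrapping gave melting temperature and folding enthalpy. Four replicates were combined by inverse-variance weighting, and fitted temperatures were shifted up by 9.35 °C to match UV melts.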

The nature of data set [2]: melting temperature; fluorescence melt of hairpins on a sequencing array, two-state fit, raised by 9.35 °C to match UV melts. To be noted: sodium 0.088 M. Put shortly:
as §1

For the sequence GGTAGGTCGAAAGACACC (((..(((....)))))), in data set [1], the folding enthalpy is -16.5 kcal/mol. In data set [2], the Tm came out at 35.3 °C.
Take GGTAGTCGAAAGACGACC (((.(((....))).))): in data set [1], the folding enthalpy is -44.9 kcal/mol. In addition, the Tm in data set [2] stood at 54.2 °C.
For GGTAGTGGAAACACTATC (.(((((....))))).), the folding enthalpy in data set [1] was -23.4 kcal/mol. Also, the Tm in data set [2] was found to be 43.5 °C.
On the same counts, the results for GGTAGTGGAAACGCTACC (((((.(....).))))) are -34.9 kcal/mol and 51.7 °C.
For GGTATACGAAAGTACACC (((.(((....))).))) the same measures were -28.7 kcal/mol and 40 °C.
On the same counts, the results for GGTATAGCGAAAGCTACC (((..(((....)))))) are -15.4 kcal/mol and 39.6 °C.
In the case of GGTATAGGAAACTGTACC ((((.((....)).)))), in data set [1], the folding enthalpy was -31.3 kcal/mol. Moreover, the Tm in data set [2] worked out at 43 °C.
For GGTATCGAAAGATATACC ((((((....)))..))) the same measures were -19.7 kcal/mol and 34 °C.
For GGTATCGAAAGATTAACC ((((((....)))..))) the same measures were -17 kcal/mol and 30.3 °C.
For GGTATCGAAAGATTTACC ((((((....)))..))) the same measures were -27.8 kcal/mol and 28.5 °C.
For the sequence GGTATCGGAAACGGTATC (.((.((....)).)).), the folding enthalpy in data set [1] was -26.1 kcal/mol. In addition, the Tm in data set [2] came to 30.9 °C.
For GGTATGGCGAAAGCCACC (((..(((....)))))) the same measures were -8.56 kcal/mol and 38.9 °C.
Regarding GGTATGGGAAACCATGCC ((.((((....)))).)), the folding enthalpy in data set [1] was -37.4 kcal/mol. Further, the Tm in data set [2] was determined as 51.3 °C.
With GGTATGGGAAACTATGCC ((.((.(....).)).)), the folding enthalpy in data set [1] was -23.7 kcal/mol. In addition, the Tm in data set [2] worked out at 30.9 °C.
On the same counts, the results for GGTATTCGAAAGAAAACC (((.(((....))).))) are -32.8 kcal/mol and 39.3 °C.
On the same counts, the results for GGTATTCGAAAGAAACC (((.(((....)))))) are -16.9 kcal/mol and 31.7 °C.
On the same counts, the results for GGTATTGCGAAAGCAACC (((..(((....)))))) are -10 kcal/mol and 29.4 °C.
For GGTATTGGAAACAACACC (((.(((....))).))), the folding enthalpy in data set [1] is -31.9 kcal/mol. Moreover, the Tm in data set [2] turned out to be 32.2 °C.
On the same counts, the results for GGTCAAACGAAAGTTACC (((..(((....)))))) are -15.1 kcal/mol and 30.3 °C.
For GGTCAACGAAAGTTTACC (((.(((....))).))) the same measures were -28.8 kcal/mol and 42.8 °C.
On the same counts, the results for GGTCAAGGAAACTTGATC (.(((((....))))).) are -34.1 kcal/mol and 42.1 °C.
For the sequence GGTCAAGGAAACTTGGTC (..((((....))))..), the folding enthalpy in data set [1] was -13.9 kcal/mol. For the same sequence, in data set [2], the Tm was determined as 29.7 °C.
For GGTCACCGAAAGGTACC (((.(((....)))))) the same measures were -19.7 kcal/mol and 47.1 °C.
For GGTCACGAAAGTGAAACC ((((((....)))..))) the same measures were -17.9 kcal/mol and 41.4 °C.
On the same counts, the results for GGTCACGAAAGTGAACC ((((((....))).))) are -27.2 kcal/mol and 55.6 °C.
With GGTCACGAAAGTGACACC ((((((....)))..))), the folding enthalpy in data set [1] is -7.64 kcal/mol. For the same sequence, the Tm in data set [2] worked out at 52 °C.
On to GGTCACGAAAGTGCAACC ((((((....)))..))), for which, in data set [1], the folding enthalpy is -15.9 kcal/mol. In data set [2], the Tm was determined as 38.6 °C.
For GGTCACGAAAGTGCCACC ((((((....)))..))) the same measures were -12.9 kcal/mol and 44.4 °C.
Turning to GGTCACGGAAACGCGACC ((((.((....)).)))), the folding enthalpy in data set [1] is -50.2 kcal/mol. Moreover, the Tm in data set [2] was 54.4 °C.
Regarding GGTCACGGAAACGTGATC (.(((((....))))).), the folding enthalpy in data set [1] is -30.4 kcal/mol. Moreover, the Tm in data set [2] stood at 53 °C.
Turning to GGTCACTCGAAAGAGACC (((..(((....)))))), the folding enthalpy in data set [1] is -24.1 kcal/mol. Moreover, the Tm in data set [2] was 40.8 °C.
For GGTCAGCGAAAGCTAACC (((.(((....))).))) the same measures were -25.6 kcal/mol and 46.7 °C.
For GGTCAGGGAAACCTAACC (((.(((....))).))) the same measures were -24.6 kcal/mol and 33.6 °C.
On the same counts, the results for GGTCCACGAAAGTGAACC (((.(((....))).))) are -34.8 kcal/mol and 51.3 °C.
Take GGTCCAGGAAACTAGACC ((((.((....)).)))): in data set [1], the folding enthalpy is -29.7 kcal/mol. Also, the Tm in data set [2] amounted to 35.7 °C.
In the case of GGTCCCCGAAAGGGAACC (((.(((....))).))), the folding enthalpy in data set [1] was -37 kcal/mol. In addition, the Tm in data set [2] amounted to 53 °C.
On the same counts, the results for GGTCCCGAAAGGGAGACC ((((((....)))..))) are -17 kcal/mol and 51.4 °C.
On the same counts, the results for GGTCCCGAAAGGGGTACC ((((((....)))..))) are -17.2 kcal/mol and 44.9 °C.
On the same counts, the results for GGTCCCGAAAGGGTCACC ((((((....)))..))) are -12.2 kcal/mol and 39.4 °C.
Consider GGTCCCGGAAACGGGGTC (..((((....))))..), for which, in data set [1], the folding enthalpy was -14.4 kcal/mol. Further, the Tm in data set [2] came to 42.8 °C.
For GGTCCGCGAAAGCGAACC (((.(((....))).))) the same measures were -28.1 kcal/mol and 57.5 °C.
For GGTCCGGGAAACCGGGCC ((.((((....)))).)) the same measures were -32.5 kcal/mol and 68 °C.
In the case of GGTCCGGGAAACCGGGTC (..((((....))))..), the folding enthalpy in data set [1] is -12.7 kcal/mol. Also, the Tm in data set [2] came out at 47.6 °C.
For GGTCCTGGAAACGGGATC (.(((.(....).))).) the same measures were -28.5 kcal/mol and 38.4 °C.
On the same counts, the results for GGTCGAGCGAAAGCTACC (((..(((....)))))) are -11.9 kcal/mol and 33.3 °C.
On the same counts, the results for GGTCGATCGAAAGATACC (((..(((....)))))) are -6.77 kcal/mol and 26.2 °C.
GGTCGCCGAAAGGCTACC (((.(((....))).))): the folding enthalpy in data set [1] was -21.2 kcal/mol. In addition, the Tm in data set [2] is 54.4 °C.
On the same counts, the results for GGTCGCGAAAGCGATACC ((((((....)))..))) are -11.3 kcal/mol and 47.7 °C.
For GGTCGCGAAAGCGCAACC ((((((....)))..))) the same measures were -13.1 kcal/mol and 42.4 °C.
Take GGTCGCGAAAGCGTACC ((((((....))).))): in data set [1], the folding enthalpy was -21.2 kcal/mol. In addition, the Tm in data set [2] worked out at 62 °C.
On the same counts, the results for GGTCGCGGAAACGCGGTC (..((((....))))..) are -13.2 kcal/mol and 47.4 °C.
On the same counts, the results for GGTCGGGGAAACCCAACC (((.(((....))).))) are -27 kcal/mol and 44.9 °C.
With GGTCGGGGAAACCCGGTC (..((((....))))..), in data set [1], the folding enthalpy was -14.8 kcal/mol. Moreover, the Tm in data set [2] was 45.5 °C.
On the same counts, the results for GGTCTAGGAAACCAGACC (((((.(....).))))) are -35.1 kcal/mol and 45 °C.

The values above are taken from the array DNA melting data of Ke et al. (doi:10.1101/2024.01.08.574731).
